The text below walks through data of ChEMBL document CHEMBL1126131, “6-Alkyl-12-formylindolo[2,1-a]isoquinolines. Syntheses, estrogen receptor binding affinities, and stereospecific cytostatic activity” (1992).

“And” between values parts separate entries of the source, which are not always exact repeats. Identical values can stand only once.

For experiment [1], the target named is Estrogen receptor (Bos taurus) (UniProt Q9XSB5+P49884). The experiment in a line: Relative binding affinity for calf uterine estrogen receptor compared to 17-beta-estradiol (E2). The experiment is classed as protein assay. The gist of the method: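 Competitive binding in calf uterine cytosol (final protein 3 mg/mL) in Tris-EDTA-NaN3 buffer, pH 7.5. 5 nM [3H]17β-estradiol plus competitor at 10^-9 to 10^-5 M, 18 h at 4 °C. Free ligand removed with dextran-coated charcoal (90 min, 4 °C). Nonspecific binding from 4 μM estradiol. RBA = ratio of estradiol to test molar concentrations giving 50% displacement × 100.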

Experiment [2] deals with MDA-MB-231. The experiment in a line: Inhibition of hormone-independent MDA-MB 231 mammary tumor cell proliferation at 1*10e-5 M. The experiment is classed as functional, Homo sapiens. The procedure, abridged:
(§1)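 MDA-MB 231 cells were grown in McCoy 5a medium with 10% NCS and were pre-grown 3 d in microplates before drug medium was added (controls 0.1% DMF). After 2 days of incubation, wells were fixed with 1% glutaraldehyde, stained with 0.02% crystal violet, and read by optical density. T/C (%) was corrected for initial density (vinblastine 10^-7 M). 16 replicates ± SD.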

For experiment [3], the system named is MDA-MB-231. Kind of experiment: Inhibition of hormone-independent MDA-MB 231 mammary tumor cell proliferation at 1*10e-6 M. The experiment is classed as functional, Homo sapiens. The procedure, abridged: as §1
The test system of experiment [4] is MDA-MB-231. Kind of experiment: Inhibition of hormone-independent MDA-MB 231 mammary tumor cell proliferation at 1*10e-7 M. In kind it is functional, Homo sapiens. The procedure, abridged: as §1
In experiment [5] the test system is MDA-MB-231. Kind of experiment: Inhibition of hormone-independent MDA-MB 231 mammary tumor cell proliferation at 5*10e-6 M. The experiment is classed as functional, Homo sapiens. The procedure, abridged:
as §1

Experiment [6] concerns MCF7. Kind of experiment: Inhibition of hormone-sensitive MCF-7 mammary tumor cell proliferation at 1*10e-5 M. In kind it is functional, Homo sapiens. The gist of the method:
(§2)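 MCF-7 cells were grown in modified improved MEM with 10% newborn calf serum at 37 °C and 5% CO2, plated in 96-well plates for 3 d, then given drug medium (controls 0.1% DMF). After 3 days, cells were glutaraldehyde-fixed and crystal violet-stained; T/C = test/control optical density, corrected for initial density (vinblastine 10^-7 M). 16 replicates ± SD.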

Experiment [7] concerns MCF7. The experiment in a line: Inhibition of hormone-sensitive MCF-7 mammary tumor cell proliferation at 1*10e-6 M. In kind it is functional, Homo sapiens. The procedure, abridged:
as §2

The subject of experiment [8] is MCF7. Kind of experiment: Inhibition of hormone-sensitive MCF-7 mammary tumor cell proliferation at 1*10e-7 M. The experiment is classed as functional, Homo sapiens. The gist of the method: as §2
Experiment [9] has as its system MCF7. Kind of experiment: Inhibition of hormone-sensitive MCF-7 mammary tumor cell proliferation at 5*10e-6 M. In kind it is functional, Homo sapiens. The procedure, abridged:
as §2

In experiment [10] the target is T1, Estrogen receptor (Mus musculus) (UniProt O08537+P19785). Kind of experiment: Percent inhibition of estrone-stimulated uterotrophic effect in mice at 250 ug dose. The experiment is classed as functional. The procedure, abridged: (§3)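 Antiuterotrophic test in immature female NMRI mice (20 days old). Estrone 0.4 μg was co-injected with the compound in olive oil, sc daily for three days. Uterine dry weight per body weight was read 24 h after the last dose. Inhibition (%) = 100 − [(W_S,T − W_V)/(W_S − W_V) × 100], where W_V is the vehicle control.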
T1 sequence (O08537 whole entry, looked up): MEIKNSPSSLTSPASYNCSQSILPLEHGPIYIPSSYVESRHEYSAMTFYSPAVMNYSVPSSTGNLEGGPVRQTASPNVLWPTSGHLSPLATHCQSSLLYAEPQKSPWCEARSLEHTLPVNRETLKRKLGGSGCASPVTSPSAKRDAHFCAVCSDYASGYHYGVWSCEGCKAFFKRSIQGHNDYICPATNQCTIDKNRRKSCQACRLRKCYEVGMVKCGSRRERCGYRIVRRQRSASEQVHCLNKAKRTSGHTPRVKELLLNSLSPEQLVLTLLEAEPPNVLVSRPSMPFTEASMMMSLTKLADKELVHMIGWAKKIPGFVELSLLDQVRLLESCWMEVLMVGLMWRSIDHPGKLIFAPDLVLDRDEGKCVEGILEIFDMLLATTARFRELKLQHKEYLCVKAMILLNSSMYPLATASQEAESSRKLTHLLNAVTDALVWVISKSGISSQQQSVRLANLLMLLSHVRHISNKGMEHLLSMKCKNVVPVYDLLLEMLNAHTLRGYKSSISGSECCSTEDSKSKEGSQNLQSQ
T1 sequence (P19785 whole entry, looked up): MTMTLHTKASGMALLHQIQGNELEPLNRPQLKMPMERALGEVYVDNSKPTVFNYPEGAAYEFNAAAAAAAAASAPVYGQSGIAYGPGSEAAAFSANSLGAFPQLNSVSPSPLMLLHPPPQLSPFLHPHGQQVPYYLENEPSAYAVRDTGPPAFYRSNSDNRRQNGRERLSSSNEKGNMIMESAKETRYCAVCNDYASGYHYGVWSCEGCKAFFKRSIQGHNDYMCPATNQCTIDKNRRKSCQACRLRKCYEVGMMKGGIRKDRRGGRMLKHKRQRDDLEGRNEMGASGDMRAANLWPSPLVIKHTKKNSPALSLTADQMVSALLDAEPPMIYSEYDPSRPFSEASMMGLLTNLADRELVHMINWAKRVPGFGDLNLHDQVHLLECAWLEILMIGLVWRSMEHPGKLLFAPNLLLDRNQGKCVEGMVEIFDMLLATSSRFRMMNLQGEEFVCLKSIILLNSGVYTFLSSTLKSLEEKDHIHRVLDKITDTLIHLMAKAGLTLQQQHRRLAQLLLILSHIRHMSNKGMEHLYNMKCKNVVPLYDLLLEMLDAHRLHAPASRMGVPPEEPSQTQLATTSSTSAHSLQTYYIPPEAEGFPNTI

Experiment [11] addresses T1, Estrogen receptor (Mus musculus). Kind of experiment: Percent inhibition of estrone-stimulated uterotrophic effect in mice at 50 ug dose. In kind it is functional. The gist of the method: as §3
The target is the same in experiment [12]. Kind of experiment: Percent inhibition of estrone-stimulated uterotrophic effect in mice at 10 ug dose. In kind it is functional. The procedure, abridged:
as §3

Experiment [13] has the same target. Kind of experiment: Percent inhibition of estrone-stimulated uterotrophic effect in mice at 2 ug dose. In kind it is functional. The gist of the method:
as §3

Experiment [14] has the same target. Kind of experiment: Anti-uterotrophic effect in mice as uterine weight(mg) relative to body weight(g) at 10 ug dose. In kind it is functional. The gist of the method:
(§4)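 Immature female NMRI mice, 20 days old, groups of six to ten; compound plus standard estrone 0.4 μg in olive oil (100 μL/animal) given sc on three consecutive days. Killed 24 h after last injection; uteri fixed in Bouin solution 2 h, dried at 100 °C for 18 h, weighed. Relative weight = uterine dry weight (mg)/body weight (g) × 100; mean of 6 animals ± SD.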

For experiment [15] the target is unchanged. Kind of experiment: Anti-uterotrophic effect in mice as uterine weight(mg) relative to body weight(g) at 2 ug dose. The experiment is classed as functional. The gist of the method:
as §4

Experiment [16] shares this target. Kind of experiment: Anti-uterotrophic effect in mice as uterine weight(mg) relative to body weight(g) at 250 ug dose. In kind it is functional. The procedure, abridged: as §4
Experiment [17] shares this target. Kind of experiment: Uterotrophic effect in mice as uterine weight(mg) relative to body weight(g) at 10 ug dose. The experiment is classed as functional, tissue-based. The procedure, abridged:
(§5)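 Uterotrophic test: 20-day-old immature female NMRI mice, six to ten per group, received compound alone in olive oil (100 μL/animal) sc on three consecutive days; controls received vehicle. After 24 h, uteri were Bouin-fixed 2 h and dried 18 h at 100 °C. Uterine dry weight (mg)/body weight (g) × 100; mean of 6 ± SD.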

The target is the same in experiment [18]. Kind of experiment: Uterotrophic effect in mice as uterine weight(mg) relative to body weight(g) at 2 ug dose. The experiment is classed as functional, tissue-based. The procedure, abridged:
as §5

Experiment [19] shares this target. The experiment in a line: Uterotrophic effect in mice as uterine weight(mg) relative to body weight(g) at 250 ug dose. The experiment is classed as functional, tissue-based. The procedure, abridged:
as §5

Experiment [20] shares this target. Kind of experiment: Anti-uterotrophic effect in mice as uterine weight(mg) relative to body weight(g) at 50 ug dose. The experiment is classed as functional. The gist of the method: as §4
The target is the same in experiment [21]. Kind of experiment: Uterotrophic effect in mice as uterine weight(mg) relative to body weight(g) at 50 ug dose. The experiment is classed as functional, tissue-based. The gist of the method: as §5

Molecule `CCCC1Cc2cc(OC(C)=O)ccc2-c2c(C=O)c3ccc(OC(C)=O)cc3n21` (stereo not given) came in with a relative binding affinity (RBA) in experiment [1] of 0.5. Moreover, the T/C in experiment [2] was found to be 14%; in experiment [3] it was 31%; in experiment [4] it was 100%; in experiment [5], 15%; in experiment [6], 0%; in [7] it was 1%. In addition, the T/C in experiment [8] is given as 71%; in experiment [9], 0%. Besides, the inhibition in [10] was found to be 65%; in [11], 35%; in experiment [12], 41%; in experiment [13] it was 39%. The Relative uterus weight in experiment [14] was 38.4 and 16.9; in experiment [15], 39.4; in experiment [16], 29.5; in experiment [17] it was 17.1; in [18] it was 20.4; in [19] it was 17.4. In addition, in [20], the Relative uterus weight turned out to be 40.7.
Consider `CCCCCC1Cc2cc(OC(C)=O)ccc2-c2c(C=O)c3ccc(OC(C)=O)cc3n21` (stereo not given), for which the relative binding affinity (RBA) in experiment [1] worked out at 0.6. Also, the T/C amounted to 27% in experiment [2]; 105% in experiment [3]; 118% in experiment [4]; 70% in experiment [5]; 0% in [6]; 90% in experiment [7]. Besides, the T/C stood at 101% in experiment [8] and 0% in experiment [9]. Also, the inhibition was 38% in experiment [10], 52% in [11], 25% in [12] and 19% in experiment [13]. Further, the Relative uterus weight in experiment [14] was determined as 46.4; in experiment [15] it was 49; in experiment [16] it was 41.2; in experiment [17], 16.6; in experiment [18], 16.4; in experiment [19] it was 19.5. Besides, the Relative uterus weight in [21] came to 15.8; in experiment [20] it was 35.6.
Regarding `CCC1Cc2cc(OC(C)=O)ccc2-c2c(C=O)c3cc(OC(C)=O)ccc3n21` (stereo not given), the relative binding affinity (RBA) in experiment [1] was determined as 3.3. Further, the T/C in experiment [2] is reported as 52%; in experiment [3] it was 111%; in experiment [4], 106%; in experiment [5], 86%; in [6] it was 12%; in experiment [7], 91%. Moreover, the T/C in [8] is 85%; in experiment [9], 43%. Besides, the inhibition in [10] stood at 80%; in experiment [11], 74%; in experiment [12], 22%; in experiment [13], 25%. Further, the Relative uterus weight stood at 46.1 in experiment [14]; 45.3 in experiment [15]; 24.6 in experiment [16]; 17.2 in experiment [17]; 18.2 in experiment [18]; 41.8 in experiment [19]. For the same molecule, the Relative uterus weight in experiment [21] worked out at 20.5; in experiment [20] it was 27.
In the case of `CC/C(=C(\c1ccccc1)c1ccc(OCCN(C)C)cc1)c1ccccc1` [TAMOXIFEN], the T/C in experiment [6] came to 18%; in experiment [7] it was 57%; in [8], 85%; in experiment [9] it was 43%.
In turn, `CC(=O)Oc1ccc2c(c1)CC(C)n1c-2c(C=O)c2cc(OC(C)=O)ccc21` (stereo not given) gave a relative binding affinity (RBA) in experiment [1] of 3.9. In addition, the T/C in experiment [2] worked out at 61%; in [3], 104%; in experiment [4], 109%; in experiment [5] it was 94%; in [6] it was 23%; in experiment [7], 94%. The T/C in [8] is given as 93%; in [9] it was 54%. In addition, the inhibition in experiment [10] amounted to 32%; in experiment [11], 49%; in experiment [12], 36%; in experiment [13], 0%. The Relative uterus weight was 42.8 in [14]; 60.5 in [15]; 44.4 in experiment [16]; 18.2 in experiment [17]; 14.8 in experiment [18]; 43.2 in experiment [19]. Besides, the Relative uterus weight in experiment [21] came to 24.6; in experiment [20] it was 36.5.
Take `CC(=O)Oc1ccc2c(c1)CC(C)n1c-2c(C=O)c2ccc(OC(C)=O)cc21` (stereo not given): the relative binding affinity (RBA) in [1] was determined as 1.7. For the same molecule, the T/C in experiment [2] is listed as 45%; in experiment [3], 112%; in experiment [4], 109%; in [5], 79%; in experiment [6] it was 1%; in [7], 106%. The T/C in experiment [8] came to 97%; in experiment [9], 36%. Also, the inhibition in [10] worked out at 38%; in experiment [11] it was 30%; in experiment [12] it was 14%; in [13], 20%. The Relative uterus weight in experiment [14] is 48.5; in [15], 45.3; in experiment [16] it was 39.7; in [17] it was 18.2; in experiment [18], 19.6; in experiment [19], 19.9. The Relative uterus weight in experiment [21] amounted to 18.2; in [20] it was 42.6.
In the case of `CCCCC1Cc2cc(OC(C)=O)ccc2-c2c(C=O)c3ccc(OC(C)=O)cc3n21` (stereo not given), in experiment [1], the relative binding affinity (RBA) came to 0.7. Besides, the T/C is recorded as 16% in [2]; 30% in experiment [3]; 104% in experiment [4]; 24% in experiment [5]; 0% in experiment [6]; 0% in experiment [7]. In addition, the T/C in experiment [8] came to 66%; in experiment [9] it was 0%. The inhibition in [10] turned out to be 19%; in [11] it was 8%; in experiment [12], 20%; in [13], 6%. Besides, the Relative uterus weight in experiment [14] came out at 46.7; in [15], 52.8; in experiment [16], 47.5; in experiment [17], 13.7; in experiment [18] it was 16.7; in experiment [19], 10.6. Moreover, the results for the Relative uterus weight in [21] and in experiment [20] were 12.3 and 51.8, respectively.
With `CCC1Cc2cc(OC(C)=O)ccc2-c2c(C=O)c3ccc(OC(C)=O)cc3n21` (stereo not given), the relative binding affinity (RBA) in [1] was 1.3. Moreover, the T/C in [2] was 10%; in experiment [3] it was 92%; in experiment [4] it was 101%; in experiment [5], 34%; in experiment [6], 0%; in experiment [7], 83%. In addition, the results for the T/C in [8] and in experiment [9] were 89% and 2%, respectively. Besides, the inhibition in experiment [10] worked out at 38%; in experiment [11], 27%; in experiment [12] it was 14%; in experiment [13], 17%. Also, the Relative uterus weight is 49 in experiment [14]; 47.9 in experiment [15]; 40.2 in [16]; 17.7 in experiment [17]; 15.9 in [18]; 22.8 in experiment [19]. The Relative uterus weight was determined as 18.2 in experiment [21] and 44.2 in experiment [20].
